Calls of active or inactive are those of the source. The rule behind the calls is not given here.
Key:
[1] = target: T1, Metabotropic glutamate receptor 5 (Rattus norvegicus, UniProt P31424); assay: Antagonist activity at mGluR5 in Sprague-Dawley rat astrocyte assessed as L-quisqualate induced potentiation of intracellular calcium level by FLIPR assay; assay type: functional, cell-based
[2] = target: T1, Metabotropic glutamate receptor 5; assay: Displacement of [3H]MPEP from rat mGluR5
[3] = target: T2, Metabotropic glutamate receptor 5 (Homo sapiens, UniProt P41594); assay: Positive modulation of human mGluR5 assessed as fold left shift of L-glutamate EC50 by calcium FLIPR assay
[4] = target: Metabotropic glutamate receptor 5 (Rattus norvegicus) (UniProt P31424); assay: Positive modulation of rat mGluR5 assessed as fold left shift of L-quisqualate EC50 by calcium FLIPR assay
[5] = target: T2, Metabotropic glutamate receptor 5; assay: Antagonist activity at human mGluR5 expressed in CHO cells assessed as L-glutamate induced potentiation of intracellular calcium level by FLIPR assay; assay type: functional, cell-based
In short: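 Human mGluR5 FLIPR calcium assay. Cells were loaded with Ca-sensitive dye for 2 h at RT in HEPES-buffered saline, pH 7.3. The dye kit contained glutamic-pyruvate transferase, Na-pyruvate and pyridoxal phosphate to avoid glutamate build-up. Compounds were preincubated 5 min before L-glutamate, and the intracellular calcium rise was read as RFU.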
Target sequence in this assay (P41594 whole entry): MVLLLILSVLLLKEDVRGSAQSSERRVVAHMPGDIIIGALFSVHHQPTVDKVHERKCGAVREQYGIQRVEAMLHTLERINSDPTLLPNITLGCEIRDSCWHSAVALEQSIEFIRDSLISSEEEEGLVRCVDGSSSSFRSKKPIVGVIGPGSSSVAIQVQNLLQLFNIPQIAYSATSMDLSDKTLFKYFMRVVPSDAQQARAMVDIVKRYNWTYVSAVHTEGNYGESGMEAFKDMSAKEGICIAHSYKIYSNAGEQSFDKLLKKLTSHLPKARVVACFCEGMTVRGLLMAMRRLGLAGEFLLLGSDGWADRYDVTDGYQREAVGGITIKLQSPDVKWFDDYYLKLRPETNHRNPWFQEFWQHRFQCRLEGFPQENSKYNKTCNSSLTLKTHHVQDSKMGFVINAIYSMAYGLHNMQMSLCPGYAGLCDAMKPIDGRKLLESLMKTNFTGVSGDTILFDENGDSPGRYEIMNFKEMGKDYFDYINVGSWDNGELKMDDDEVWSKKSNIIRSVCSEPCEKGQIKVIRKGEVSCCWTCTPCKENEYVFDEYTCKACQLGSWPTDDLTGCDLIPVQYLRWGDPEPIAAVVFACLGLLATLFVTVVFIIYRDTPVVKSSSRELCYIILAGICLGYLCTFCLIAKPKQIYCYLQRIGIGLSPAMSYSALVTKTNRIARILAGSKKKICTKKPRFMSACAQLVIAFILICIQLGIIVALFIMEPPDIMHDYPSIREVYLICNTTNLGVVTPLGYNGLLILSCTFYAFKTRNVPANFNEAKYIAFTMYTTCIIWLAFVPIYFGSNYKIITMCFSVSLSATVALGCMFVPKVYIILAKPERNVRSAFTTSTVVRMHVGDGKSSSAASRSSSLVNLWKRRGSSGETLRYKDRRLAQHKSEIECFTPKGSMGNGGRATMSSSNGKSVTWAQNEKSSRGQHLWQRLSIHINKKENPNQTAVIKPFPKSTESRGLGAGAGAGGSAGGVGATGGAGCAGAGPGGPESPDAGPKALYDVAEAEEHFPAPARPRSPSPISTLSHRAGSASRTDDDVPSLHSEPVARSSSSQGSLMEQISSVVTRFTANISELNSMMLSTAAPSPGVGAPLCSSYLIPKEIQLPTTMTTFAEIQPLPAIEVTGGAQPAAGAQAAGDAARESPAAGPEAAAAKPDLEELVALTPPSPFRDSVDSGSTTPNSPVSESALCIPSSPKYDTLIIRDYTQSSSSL

[6] = target: T2, Metabotropic glutamate receptor 5; assay: Reversal of antagonist activity at human mGluR5 expressed in CHO cells in presence of L-glutamate mGluR5 agonist at 10 uM by FLIPR assay; assay type: functional, cell-based
[7] = target: Metabotropic glutamate receptor 5 (Rattus norvegicus) (UniProt P31424); assay: Reversal of antagonist activity at Sprague-Dawley rat astrocyte mGluR5 in presence of L-quisqualate mGluR5 agonist at 10 uM by FLIPR assay; assay type: functional
[8] = target: Metabotropic glutamate receptor 5 (Rattus norvegicus) (UniProt P31424); assay: Displacement of [3H]MPEP from rat mGluR5 upto 10 uM
In short: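 Membranes were washed four times in 50 mM Tris-HCl pH 8.0 and resuspended in 50 mM Tris-HCl pH 7.5. 125–250 µg protein was incubated with 5 nM [3H]MPEP and test agent (up to 10 µM), up to 5% DMSO, 60 min at RT. Nonspecific binding: 10 µM MPEP. Filtered on glass fibre filters, rinsed with ice-cold buffer, then scintillation counted.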

[9] = target: T3, Metabotropic glutamate receptor 1 (Rattus norvegicus, UniProt P23385); assay: Antagonist activity at rat mGluR1 expressed in cerebellar granule cells assessed as accumulation of [3H]inositol phosphate; assay type: functional, cell-based
T3 sequence (P23385 whole entry): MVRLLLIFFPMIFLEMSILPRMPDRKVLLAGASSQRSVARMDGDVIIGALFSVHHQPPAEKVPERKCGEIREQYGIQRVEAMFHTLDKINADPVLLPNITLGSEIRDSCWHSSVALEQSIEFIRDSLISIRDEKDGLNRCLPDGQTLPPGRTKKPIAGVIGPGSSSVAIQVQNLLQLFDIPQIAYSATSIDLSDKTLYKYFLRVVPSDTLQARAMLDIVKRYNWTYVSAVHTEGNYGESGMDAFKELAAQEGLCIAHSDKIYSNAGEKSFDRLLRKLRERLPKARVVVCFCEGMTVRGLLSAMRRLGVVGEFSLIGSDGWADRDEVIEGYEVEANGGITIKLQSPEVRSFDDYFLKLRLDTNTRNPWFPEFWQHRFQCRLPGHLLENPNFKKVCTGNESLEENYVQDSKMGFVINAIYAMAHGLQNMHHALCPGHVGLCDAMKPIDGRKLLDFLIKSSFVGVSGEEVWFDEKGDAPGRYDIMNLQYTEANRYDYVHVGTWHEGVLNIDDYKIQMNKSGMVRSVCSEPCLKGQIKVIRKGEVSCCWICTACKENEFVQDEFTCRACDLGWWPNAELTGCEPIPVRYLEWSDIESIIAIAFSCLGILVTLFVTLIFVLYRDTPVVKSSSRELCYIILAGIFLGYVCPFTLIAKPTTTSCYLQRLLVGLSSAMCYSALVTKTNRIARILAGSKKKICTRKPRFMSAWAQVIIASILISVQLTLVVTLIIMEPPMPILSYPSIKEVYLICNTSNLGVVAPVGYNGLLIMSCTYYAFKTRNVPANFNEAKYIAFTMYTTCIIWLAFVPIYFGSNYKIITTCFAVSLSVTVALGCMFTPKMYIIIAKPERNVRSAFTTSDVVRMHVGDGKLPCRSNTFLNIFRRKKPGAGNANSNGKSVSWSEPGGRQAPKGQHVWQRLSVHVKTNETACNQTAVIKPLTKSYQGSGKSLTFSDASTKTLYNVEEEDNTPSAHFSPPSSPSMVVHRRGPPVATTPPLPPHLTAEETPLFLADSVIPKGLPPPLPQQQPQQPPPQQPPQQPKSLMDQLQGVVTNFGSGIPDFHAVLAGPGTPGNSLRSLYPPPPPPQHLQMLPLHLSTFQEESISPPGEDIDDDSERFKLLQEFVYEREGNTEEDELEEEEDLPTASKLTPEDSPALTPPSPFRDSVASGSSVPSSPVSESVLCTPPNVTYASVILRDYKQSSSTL

[10] = target: T3, Metabotropic glutamate receptor 1; assay: (§1) Antagonist activity at rat mGluR1 by FLIPR assay; assay type: functional
[11] = target: Metabotropic glutamate receptor 1 (Rattus norvegicus) (UniProt P23385); assay: as §1; assay type: functional
Sequence of Metabotropic glutamate receptor 1 (Rattus norvegicus) (P23385 19-1199 limits assumed): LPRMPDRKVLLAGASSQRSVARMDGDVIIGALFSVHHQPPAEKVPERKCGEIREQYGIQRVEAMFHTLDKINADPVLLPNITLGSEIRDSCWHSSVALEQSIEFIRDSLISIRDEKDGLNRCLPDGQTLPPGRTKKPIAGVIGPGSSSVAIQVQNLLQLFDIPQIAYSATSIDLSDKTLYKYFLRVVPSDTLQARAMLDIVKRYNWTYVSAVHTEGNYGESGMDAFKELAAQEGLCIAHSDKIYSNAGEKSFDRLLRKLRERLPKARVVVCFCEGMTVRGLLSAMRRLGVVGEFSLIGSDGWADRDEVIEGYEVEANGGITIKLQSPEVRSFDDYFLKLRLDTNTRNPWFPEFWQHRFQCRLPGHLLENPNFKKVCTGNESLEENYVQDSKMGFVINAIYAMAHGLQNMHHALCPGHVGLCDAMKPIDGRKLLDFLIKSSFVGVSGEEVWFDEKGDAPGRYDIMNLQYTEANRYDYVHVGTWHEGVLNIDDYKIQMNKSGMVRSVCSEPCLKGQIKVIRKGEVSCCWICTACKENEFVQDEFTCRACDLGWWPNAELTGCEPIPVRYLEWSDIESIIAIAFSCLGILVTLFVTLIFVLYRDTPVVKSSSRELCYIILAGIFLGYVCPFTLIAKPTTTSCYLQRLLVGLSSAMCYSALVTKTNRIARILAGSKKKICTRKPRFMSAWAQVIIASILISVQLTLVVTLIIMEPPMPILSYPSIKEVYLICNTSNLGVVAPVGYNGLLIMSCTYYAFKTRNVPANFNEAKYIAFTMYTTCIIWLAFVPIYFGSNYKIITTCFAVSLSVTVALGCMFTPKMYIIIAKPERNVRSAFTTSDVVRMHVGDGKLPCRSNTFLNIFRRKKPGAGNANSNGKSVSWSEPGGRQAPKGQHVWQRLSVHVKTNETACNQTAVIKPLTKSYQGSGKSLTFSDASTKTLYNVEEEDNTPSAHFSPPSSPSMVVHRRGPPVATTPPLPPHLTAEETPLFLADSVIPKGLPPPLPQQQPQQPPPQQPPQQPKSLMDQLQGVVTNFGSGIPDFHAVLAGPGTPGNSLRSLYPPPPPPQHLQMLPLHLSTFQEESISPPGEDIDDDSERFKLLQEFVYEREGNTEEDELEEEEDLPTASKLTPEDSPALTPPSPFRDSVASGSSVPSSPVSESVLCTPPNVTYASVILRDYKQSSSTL

T1 sequence (P31424 whole entry): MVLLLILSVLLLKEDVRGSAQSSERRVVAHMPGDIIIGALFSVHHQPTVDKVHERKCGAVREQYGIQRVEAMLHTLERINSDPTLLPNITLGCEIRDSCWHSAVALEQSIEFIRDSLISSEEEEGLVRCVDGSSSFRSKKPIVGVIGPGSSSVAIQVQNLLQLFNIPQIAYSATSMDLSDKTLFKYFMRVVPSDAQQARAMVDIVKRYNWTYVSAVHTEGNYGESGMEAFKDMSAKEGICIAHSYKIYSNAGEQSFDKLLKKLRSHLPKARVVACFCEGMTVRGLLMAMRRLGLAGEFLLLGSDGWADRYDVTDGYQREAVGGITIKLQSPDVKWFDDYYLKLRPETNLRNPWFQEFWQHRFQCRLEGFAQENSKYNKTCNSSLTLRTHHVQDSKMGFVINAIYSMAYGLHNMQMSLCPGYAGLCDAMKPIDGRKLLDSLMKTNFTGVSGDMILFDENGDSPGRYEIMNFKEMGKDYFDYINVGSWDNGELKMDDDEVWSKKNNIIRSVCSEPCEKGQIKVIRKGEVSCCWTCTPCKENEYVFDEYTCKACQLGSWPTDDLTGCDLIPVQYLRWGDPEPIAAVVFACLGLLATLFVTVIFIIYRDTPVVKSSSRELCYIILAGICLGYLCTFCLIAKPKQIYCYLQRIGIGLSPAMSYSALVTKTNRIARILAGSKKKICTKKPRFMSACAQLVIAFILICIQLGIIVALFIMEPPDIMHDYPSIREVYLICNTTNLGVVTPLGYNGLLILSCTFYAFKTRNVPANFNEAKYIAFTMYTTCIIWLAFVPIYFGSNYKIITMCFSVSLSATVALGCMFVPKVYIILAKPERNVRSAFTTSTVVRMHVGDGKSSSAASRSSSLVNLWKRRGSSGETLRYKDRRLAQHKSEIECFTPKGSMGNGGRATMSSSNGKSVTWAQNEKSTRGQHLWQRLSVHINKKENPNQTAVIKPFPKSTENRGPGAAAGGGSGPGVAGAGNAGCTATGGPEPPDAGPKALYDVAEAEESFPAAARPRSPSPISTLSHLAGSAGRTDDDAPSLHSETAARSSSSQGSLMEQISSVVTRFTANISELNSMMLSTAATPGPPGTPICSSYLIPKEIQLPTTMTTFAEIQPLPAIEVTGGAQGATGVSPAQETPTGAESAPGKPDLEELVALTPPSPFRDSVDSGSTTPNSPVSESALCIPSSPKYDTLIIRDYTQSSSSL

Row | Structure (SMILES) | IC50 [2] [nM] | Activity [8] | IC50 [9] [nM] | also measured
1 | O[C@H]1CCCc2nc(C#Cc3ccccc3)ccc21 | – | – | – | EC50 [1]: 250 nM; Ki [2]: 9280 nM; Activity [3]: 2.5; Activity [4]: 2; EC50 [5]: 1080 nM
2 | C(#Cc1ccc2c(n1)CCCC2)c1ccccc1 | 510 | – | – | Ki [2]: 1500 nM
3 | O=C1CCCc2nc(C#Cc3ccccc3)ccc21 | – | – | – | Activity [6]: Active; EC50 [1]: 34 nM; Ki [2]: 800 nM; Activity [3]: 3.2; Activity [4]: 2; Activity [7]: Active
4 | OC1CCCc2nc(C#Cc3ccccc3)ccc21 (stereo not given) | – | – | – | EC50 [1]: 490 nM; Ki [2]: 7600 nM; Activity [3]: 2; Activity [4]: 2.2; EC50 [5]: 1130 nM
5 | CCCCNc1nc2c(cc1C#N)C(=O)CC(C)(C)C2 | – | inactive | 1700 | –
6 | CCc1nc(C#N)c(N2CCc3ccccc3CC2)nc1C | – | – | 6 | –
7 | CC1(C)CC(=O)c2cc(C#N)c(NCc3ccccc3)nc2C1 | – | inactive | 2500 | –
8 | CN(Cc1ccccc1)c1nc2c(cc1C#N)C(=O)CCC2 | 80000 | – | 25000 | –
9 | CC1(C)CC(=O)c2ccc(NCc3ccccc3)nc2C1 | 8100 | – | 45000 | –
10 | CC1(C)CC(=O)c2cc(C#N)c(NC3CCCCC3)nc2C1 | – | inactive | 4000 | –
11 | CC1(C)CC(=O)c2cc([N+](=O)[O-])c(NC3CC=C(c4ccc(F)cc4)CC3)nc2C1 (stereo not given) | – | inactive | – | IC50 [10]: 12000 nM
12 | O=C(NC12CC3CC(CC(C3)C1)C2)c1cnc2ccccc2n1 | – | – | 5 | –
13 | COc1ccc(N2CCN(c3nc4c(cc3C#N)C(=O)CC(C)(C)C4)CC2)cc1 | – | inactive | 7600 | –
14 | CC1(C)CC(=O)c2cc(C(=O)O)c(NC3CCCC3)nc2C1 | – | inactive | – | IC50 [10]: 23000 nM
15 | COC(=O)c1ccc(C#Cc2ccccc2)nc1 | 4600 | – | – | Ki [2]: 1400 nM
16 | CC1(C)CC(=O)c2cc(C#N)c(N3CCN(c4ccc(F)cc4)CC3)nc2C1 | – | inactive | 160 | –
17 | CC1(C)CC(=O)c2cc(-c3nn[nH]n3)c(NC3CCCC3)nc2C1 | – | inactive | – | IC50 [10]: 13000 nM
18 | CC1(C)CC(=O)c2ccc(C#Cc3ccccn3)nc2C1 | 2600 | – | – | Ki [2]: 210 nM
19 | CC1(C)CC(=O)c2cc(C#N)c(NC3CCCC3)nc2C1 | 49000 | – | 78 | –
20 | O=C1CCCc2nc(C#Cc3ccccn3)ccc21 | 60000 | – | – | Ki [2]: 2360 nM
21 | CCCCCCNc1nc2c(cc1C#N)C(=O)CC(C)(C)C2 | – | inactive | 2600 | –
22 | O=C(NC12CC3CC(CC(C3)C1)C2)c1ccc2ccccc2n1 | – | – | 440 | –
23 | COC1CCCc2nc(C#Cc3ccccc3)ccc21 (stereo not given) | 80 | – | – | Ki [2]: 139 nM
24 | CC1(C)CC(=O)c2cc(C#N)c(N3CC=C(c4ccc(F)cc4)CC3)nc2C1 | – | inactive | 110 | –

Row | Structure (SMILES) | IC50 [2] [nM] | Activity [8] | IC50 [9] [nM] | also measured
25 | O=C(NC12CC3CC(CC(C3)C1)C2)c1cnccn1 | – | – | 7000 | –
26 | CC1(C)CC(=O)c2cc(Cl)c(NC3CCCC3)nc2C1 | – | – | – | IC50 [10]: 7900 nM
27 | CC1(C)CC(=O)c2cc(C#N)c(NC34CC5CC(CC(C5)C3)C4)nc2C1 | – | inactive | – | –
28 | O=C1CCCc2nc(OCc3ccccc3)ccc21 | 1900 | – | 25000 | –
29 | CC1(C)CC(=O)c2cc(C#N)c(N3CCN(c4ccccc4)CC3)nc2C1 | – | inactive | 130 | –
30 | CC1(C)CCc2nc(C#Cc3ccccc3)ccc2C1=O | 23 | – | – | Ki [2]: 51 nM
31 | CN(Cc1ccccc1)c1nc2c(cc1C#N)C(=O)CC(C)(C)C2 | – | inactive | 5300 | –
32 | CC1(C)CC(=O)c2cc(-c3cncnc3)c(NC3CCCC3)nc2C1 | – | inactive | – | Activity [11]: inactive
33 | CC1(C)CC(=O)c2cc(C#N)c(SCc3ccccc3)nc2C1 | 57000 | – | 4800 | –
34 | CC1(C)CC(=O)c2cc(N3CCOCC3)c(N3CC=C(c4ccc(F)cc4)CC3)nc2C1 | – | inactive | – | IC50 [10]: 15000 nM
35 | CC1(C)CC(=O)c2ccc(OCc3ccccc3)nc2C1 | 12000 | – | 21000 | –
36 | O=C(NC12CC3CC(CC(C3)C1)C2)c1cnc2ccccc2c1 | – | – | 52 | –
37 | CN(C)C(=O)c1cc2c(nc1NC1CCCC1)CC(C)(C)CC2=O | 58000 | – | – | IC50 [10]: 21000 nM
38 | CC1(C)CC(=O)c2cc(C#N)c(N3CC=C(c4ccccc4)CC3)nc2C1 | – | inactive | < 1000 | –
39 | CC1(C)CC(=O)c2cc(C#N)c(NC3Cc4ccccc4C3)nc2C1 | – | inactive | 1900 | –
40 | CC1(C)CC(=O)c2cc(C#N)c(N3CCc4ccccc4C3)nc2C1 | – | inactive | 1500 | –
41 | N#Cc1cc2c(nc1SCc1ccccc1)CCCC2=O | – | inactive | 30000 | –
42 | O[C@@H]1CCCc2nc(C#Cc3ccccc3)ccc21 | – | – | – | EC50 [1]: 180 nM; Ki [2]: 4710 nM; Activity [3]: 2.5; Activity [4]: 3.1; EC50 [5]: 980 nM
43 | CCCNc1nc2c(cc1C#N)C(=O)CC(C)(C)C2 | – | inactive | 2300 | –
44 | CC1(C)CC(=O)c2cc(Br)c(N3CCN(c4ccc(F)cc4)CC3)nc2C1 | 37000 | – | ≤ 1000 | –
45 | N#Cc1cc2c(nc1NC1CCCCC1)CCCC2=O | – | inactive | 3000 | –
46 | O=C1CCCc2nc(N3CCN(c4ccccc4)CC3)ccc21 | – | inactive | 10400 | –
47 | CC1(C)CC(=O)c2cc(Br)c(NC3CCCC3)nc2C1 | 29000 | – | – | Activity [11]: inactive

From ChEMBL document CHEMBL1140723, “Positive and negative modulation of group I metabotropic glutamate receptors” (J Med Chem, 2008)
